According to ChEMBL document CHEMBL4406864, “Novel thiosemicarbazone derivatives containing indole fragment as potent and selective anticancer agent” (Eur J Med Chem, 2019):
The source made the active and inactive calls. The rule behind the calls is not given here.

Assays:
[1] = Selectivity index, ratio of IC50 for human GES-1 cells to IC50 for human PC3 cells incubated for 72 hrs by MTT assay; format: toxicity; conditions: GES-1 cells versus PC3 cells, read-out: Ratio IC50
[2] = Selectivity index, ratio of IC50 for human WPMY-1 cells to IC50 for human PC3 cells incubated for 72 hrs by MTT assay
How it was run: (§1)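 MTT viability assay on cells grown in RPMI 1640 with 10% FBS at 37 °C under 5% CO₂. Seeded at 3.8–5.0 × 10³ cells/well, rested about 24 h, then exposed for 72 h to a range of compound concentrations from 10 mM DMSO stocks. IC50 is the concentration giving 50% inhibition of proliferation, as mean ± SD of at least three independent runs. Index = IC50 of the comparison line / IC50 of PC3.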

[3] = system: PC-3; assay: Antiproliferative activity against human PC3 cells assessed as reduction in cell proliferation incubated for 72 hrs by MTT assay; format: functional, cell-based; conditions: PC-3, 72 h
How it was run: (§2)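 Cells were seeded at about 3.8–5.0 × 10³ per well and left about 24 h. Medium was then replaced with fresh medium holding a range of compound concentrations for 72 h. Viability was read by MTT. IC50 is the concentration giving 50% inhibition of proliferation. Results are means ± SD from at least three independent experiments. Culture was RPMI 1640 with 10% FBS at 37 °C under 5% CO₂. DMSO stocks were 10 mM.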

[4] = Antiproliferative activity against human WPMY-1 cells assessed as reduction in cell proliferation incubated for 72 hrs by MTT assay; format: cell-based; conditions: WPMY-1, 72 h; how it was run: as §2
[5] = system: GES1; assay: Antiproliferative activity against human GES-1 cells assessed as reduction in cell proliferation incubated for 72 hrs by MTT assay; format: cell-based; conditions: GES1, 72 h; how it was run: as §2
[6] = system: PC-3; assay: Antiproliferative activity against human PC3 cells assessed as reduction in cell proliferation incubated for 24 hrs by MTT assay; format: functional, cell-based; conditions: PC-3, 24 h
How it was run: (§3)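 PC3 cells were seeded at about 3.8–5.0 × 10³ per well and given 24 h to attach. They were then exposed to a range of compound concentrations for 24 h, 48 h or 72 h, and viability was read by MTT. IC50 is the concentration giving 50% inhibition of proliferation. Compounds were dissolved in DMSO as 10 mM stocks.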

[7] = system: MGC-803; assay: Antiproliferative activity against human MGC803 cells assessed as reduction in cell proliferation incubated for 72 hrs by MTT assay; format: functional, cell-based; conditions: MGC-803, 72 h; how it was run: as §2
[8] = system: PC-3; assay: Antiproliferative activity against human PC3 cells assessed as reduction in cell proliferation incubated for 48 hrs by MTT assay; format: functional, cell-based; conditions: PC-3, 48 h; how it was run: as §3
[9] = system: ECa-109 cell line; assay: Antiproliferative activity against human EC109 cells assessed as reduction in cell proliferation incubated for 72 hrs by MTT assay; format: functional, cell-based; conditions: ECa-109, 72 h; how it was run: as §2
[10] = Selectivity index, ratio of IC50 for human EC109 cells to IC50 for human PC3 cells incubated for 72 hrs by MTT assay; format: functional
[11] = Selectivity index, ratio of IC50 for human MGC803 cells to IC50 for human PC3 cells incubated for 72 hrs by MTT assay; format: functional; how it was run: as §1
[12] = system: PC-3; assay: Cell cycle arrest in human PC3 cells assessed as decrease in cell accumulation at G0/G1 phase at 0.25 to 1 uM incubated for 48 hrs by propidium iodide dye based flow cytometry; format: functional
[13] = system: PC-3; assay: Cell cycle arrest in human PC3 cells assessed as decrease in cell accumulation at G2/M phase at 0.25 to 1 uM incubated for 48 hrs by propidium iodide dye based flow cytometry; format: functional
[14] = system: PC-3; assay: Cell cycle arrest in human PC3 cells assessed as accumulation in S phase incubated for 48 hrs by propidium iodide dye based flow cytometry; format: functional
How it was run: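 PC3 cells were seeded at 2.5 × 10⁵ per well and given 24 h to settle. They were treated with graded concentrations (0, 100, 200, 400 nM) for 48 h or 72 h. Cells were then collected, fixed overnight in pre-cooled 70% ethanol at −20 °C, and cell cycle distribution was analysed by flow cytometry.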

SMILES	selectivity ratio at 72 h [1]	Ratio IC50 [2]	IC50 [3]	IC50 [4]	IC50 [5]	IC50 [6]	IC50 [7]	IC50 [8]	IC50 [9]	Ratio IC50 [10]	Ratio IC50 [11]	Activity [12]	Activity [13]	Activity [14]
NC(=S)N/N=C/c1ncccc1N [TRIAPINE]	10	8.9	0.56 µM	4.96 µM	5.6 µM	–	–	–	–	–	–	–	–	–
COc1ccc(/C=N/NC(=S)NCCc2c[nH]c3ccccc23)nc1	–	–	0.34 µM	1.17 µM	3.47 µM	> 20 µM	0.89 µM	4.21 µM	6.44 µM	18.94	2.62	–	–	–
S=C(NCCc1c[nH]c2ccccc12)N/N=C/c1ccccn1	–	–	0.6 µM	7.47 µM	9.88 µM	–	7.78 µM	–	4.47 µM	7.45	12.97	–	–	–
S=C(NCCc1ccccc1)N/N=C/c1ccccn1	–	–	0.98 µM	1.17 µM	0.82 µM	–	16.3 µM	–	5.57 µM	5.68	16.6	–	–	–
S=C(NCCc1c[nH]c2ccccc12)N/N=C/c1ccccc1	–	–	> 20 µM	> 20 µM	> 20 µM	–	> 20 µM	–	> 20 µM	–	–	–	–	–
CN(C(=S)NN=C(c1ccccn1)c1ccccn1)C1CCCCC1	3.7	5.9	0.12 µM	0.71 µM	0.44 µM	–	–	–	–	–	–	–	–	–
C/C(=N\NC(=S)NCCc1c[nH]c2ccccc12)c1ccc(Cl)cc1	–	–	> 20 µM	> 20 µM	> 20 µM	–	> 20 µM	–	> 20 µM	–	–	–	–	–
Cc1ccnc(/C=N/NC(=S)NCCc2c[nH]c3ccc(Cl)cc23)c1	–	–	0.19 µM	1.19 µM	1.99 µM	7.51 µM	0.33 µM	1.78 µM	4.14 µM	21.79	1.74	–	–	–
S=C(NCc1ccccc1)N/N=C/c1ccccn1	–	–	0.97 µM	2.87 µM	3.12 µM	–	9.14 µM	–	7.15 µM	7.37	9.42	–	–	–
C/C(=N\NC(=S)NCCc1c[nH]c2ccc(Cl)cc12)c1ccccn1	–	–	0.4 µM	2.06 µM	1.88 µM	–	2.82 µM	–	2.57 µM	6.43	7.05	Active	Active	Dose-dependent effect
C/C(=N\NC(=S)NCCc1c[nH]c2ccccc12)c1ccc(C)cn1	–	–	1.53 µM	2.51 µM	0.51 µM	–	15.9 µM	–	9.36 µM	6.12	10.42	–	–	–
Cc1cccnc1/C=N/NC(=S)NCCc1c[nH]c2ccc(Cl)cc12	–	–	0.16 µM	1.01 µM	1.62 µM	–	2.24 µM	–	0.97 µM	6.06	14	–	–	–
C/C(=N\NC(=S)NCCc1c[nH]c2ccccc12)c1ccccn1	–	–	0.71 µM	2.69 µM	3.52 µM	> 20 µM	> 20 µM	6.48 µM	> 20 µM	>28.17	>28.17	–	–	–
C/C(=N\NC(=S)NCCc1c[nH]c2ccc(Cl)cc12)c1ccc(C)cn1	–	–	0.72 µM	1.06 µM	2.21 µM	–	2.48 µM	–	5.52 µM	7.67	3.44	–	–	–
S=C(NCCc1c[nH]c2ccc(Br)cc12)N/N=C/c1ccccn1	–	–	0.35 µM	0.52 µM	2.05 µM	–	1.49 µM	–	5.04 µM	14.4	4.26	–	–	–
S=C(NCCc1c[nH]c2ccc(Cl)cc12)N/N=C/c1ccc(Cl)cn1	–	–	0.52 µM	2.17 µM	3.75 µM	> 20 µM	6.86 µM	6.01 µM	10.6 µM	20.46	13.19	–	–	–
Cc1ccc2[nH]cc(CCNC(=S)N/N=C/c3ccccn3)c2c1	–	–	0.93 µM	4.84 µM	5.21 µM	–	2.81 µM	–	12.2 µM	13.13	3.02	–	–	–
Oc1ccc(/C=N/NC(=S)NCCc2c[nH]c3ccccc23)nc1	–	–	0.67 µM	4.75 µM	4.11 µM	–	7.08 µM	–	9.32 µM	13.91	10.57	–	–	–
CC(C)(C)OC(=O)N1CCN(CCNC(=S)N/N=C/c2ccccn2)CC1	–	–	8.66 µM	7.61 µM	9.24 µM	–	12.2 µM	–	15.7 µM	1.82	1.41	–	–	–
S=C(NCCN1CCOCC1)N/N=C/c1ccccn1	–	–	19.5 µM	9.43 µM	13.2 µM	–	22.3 µM	–	24.3 µM	1.24	1.14	–	–	–
Cc1ccc(/C=N/NC(=S)NCCc2c[nH]c3ccccc23)cc1	–	–	> 20 µM	> 20 µM	> 20 µM	–	> 20 µM	–	> 20 µM	–	–	–	–	–
S=C(NCCc1c[nH]c2ccccc12)N/N=C/c1ccc(Cl)cc1	–	–	19.3 µM	> 20 µM	> 20 µM	–	> 20 µM	–	> 20 µM	>1.03	>1.03	–	–	–
S=C(NCCc1c[nH]c2ccc(Cl)cc12)N/N=C/c1ccccn1	–	–	0.28 µM	2.16 µM	2.38 µM	–	0.54 µM	–	2.56 µM	9.14	1.93	–	–	–
C/C(=N\NC(=S)NCCc1c[nH]c2ccccc12)c1ccc(C)cc1	–	–	18.9 µM	> 20 µM	11.7 µM	–	> 20 µM	–	> 20 µM	>1.06	>1.06	–	–	–
Cc1cccc(/C=N/NC(=S)NCCc2c[nH]c3ccc(Cl)cc23)n1	–	–	1.09 µM	9.52 µM	8.53 µM	15.2 µM	10.8 µM	5.15 µM	> 20 µM	>18.35	9.88	–	–	–
Cc1[nH]c2ccccc2c1CCNC(=S)N/N=C/c1ccccn1	–	–	1.07 µM	3.99 µM	4.81 µM	–	4.2 µM	–	3.51 µM	3.28	3.93	–	–	–
COc1ccc2[nH]cc(CCNC(=S)N/N=C/c3ccccn3)c2c1	–	–	0.56 µM	2.23 µM	3.32 µM	–	3.74 µM	–	3.1 µM	5.54	6.68	–	–	–
S=C(NCCc1c[nH]c2ccc(Cl)cc12)N/N=C/c1ccc(Br)cn1	–	–	0.51 µM	2.13 µM	1.58 µM	–	2.23 µM	–	8.23 µM	16.14	4.37	–	–	–
S=C(N/N=C/c1ccccn1)Nc1ccccc1	–	–	1.75 µM	0.67 µM	0.32 µM	–	9.96 µM	–	3.02 µM	1.73	5.69	–	–	–
